{"source": "ChEMBL document CHEMBL1123393", "about": "“5-HT1 and 5-HT2 binding characteristics of 1-(2,5-dimethoxy-4-bromophenyl)-2-aminopropane analogues” (J Med Chem, 1986)", "key": {"[1]": {"target": "Serotonin 1 (5-HT1) receptor (Rattus norvegicus, UniProt P28564+P30940+P19327+P28565)", "test": "Binding affinity for 5-hydroxytryptamine 1 receptor of rat prefrontal cortex", "assay_type": "tissue-based", "procedure,_shortened": "(§1)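 Rat prefrontal cortex (female Sprague-Dawley, ca. 200 g) homogenate, 4 mg wet weight tissue per tube, in 50 mM Tris, 5 mM MgCl2, 0.5 mM EDTA (pH 7.4 at 37 °C). Radioligand 2 nM [3H]-5-HT for 5-HT1 or 0.4 nM [3H]ketanserin for 5-HT2. Nonspecific binding with 1 μM 5-HT or 1 μM cinanserin. Filtration, scintillation counting. IC50 from a 23-point curve in triplicate by nonlinear fit; Ki by Cheng-Prusoff.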"}, "[2]": {"target": "Serotonin 2 (5-HT2) receptor (Rattus norvegicus, UniProt P30994+P08909+P14842)", "test": "Displacement of [3H]ketanserin from rat prefrontal cortex 5-hydroxytryptamine 2 receptor", "assay_type": "tissue-based", "procedure,_shortened": "as §1"}, "[3]": {"system": "Rattus norvegicus", "test": "DOM appropriate responding in percent when compound administered at 4 mg/kg", "assay_type": "functional", "procedure,_shortened": "(§2)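 Rats trained to discriminate DOM (1.0 mg/kg ip, 15-min presession interval) from saline on two levers. Test doses given ip. Percent of responses on the DOM-appropriate lever recorded during a 2.5-min extinction session.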"}, "[4]": {"system": "Rattus norvegicus", "test": "DOM appropriate responses per min when compound administered at 5 mg/kg", "assay_type": "functional", "procedure,_shortened": "(§3)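 DOM (1.0 mg/kg ip) versus saline two-lever discrimination in food-restricted male Sprague-Dawley rats. Test doses given ip with a 15-min presession interval. Response rate (responses/min) measured during a 2.5-min extinction test session.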"}, "[5]": {"system": "Rattus norvegicus", "test": "DOM appropriate responses per min when compound administered at 6 mg/kg", "assay_type": "functional", "procedure,_shortened": "as §3"}, "[6]": {"system": "Rattus norvegicus", "test": "Number of animals responding to the drug 5 (mg/kg) out of 6 animals tested", "assay_type": "functional"}, "[7]": {"system": "Rattus norvegicus", "test": "Number of animals responding to the drug 8 (mg/kg) out of 3 animals tested", "assay_type": "functional"}, "[8]": {"system": "Rattus norvegicus", "test": "DOM appropriate responses per min when compound administered at 8 mg/kg", "assay_type": "functional", "procedure,_shortened": "as §3"}, "[9]": {"system": "Rattus norvegicus", "test": "DOM appropriate responding in percent when compound administered at 8 mg/kg", "assay_type": "functional", "procedure,_shortened": "as §2"}, "[10]": {"system": "Rattus norvegicus", "test": "Number of animals responding to the drug (mg/kg) out of 4 animals tested", "assay_type": "functional"}, "[11]": {"system": "Rattus norvegicus", "test": "DOM appropriate responding in percent when compound administered at 5 mg/kg", "assay_type": "functional", "procedure,_shortened": "as §2"}, "[12]": {"system": "Rattus norvegicus", "test": "DOM appropriate responding in percent when compound administered at 6 mg/kg", "assay_type": "functional", "procedure,_shortened": "as §2"}, "[13]": {"system": "Rattus norvegicus", "test": "Concentration required to produce DOM like response when administered in rats", "assay_type": "functional", "procedure,_shortened": "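Six male Sprague-Dawley rats, food-restricted to about 80% of free-feeding weight, trained on two-lever drug discrimination: DOM HCl 1.0 mg/kg ip versus saline, 15 min pre-session. Test drug given ip before a 2.5-min extinction test.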"}, "[14]": {"system": "Rattus norvegicus", "test": "Number of animals responding to the drug 7 (mg/kg) out of 5 animals tested", "assay_type": "functional"}, "[15]": {"system": "Rattus norvegicus", "test": "Number of animals responding to the drug 6 (mg/kg) out of 5 animals tested", "assay_type": "functional"}, "[16]": {"system": "Rattus norvegicus", "test": "DOM appropriate responses per min when compound administered at 7 mg/kg", "assay_type": "functional", "procedure,_shortened": "as §3"}, "[17]": {"system": "Rattus norvegicus", "test": "DOM appropriate responding in percent when compound administered at 7 mg/kg", "assay_type": "functional", "procedure,_shortened": "as §2"}, "[18]": {"system": "Rattus norvegicus", "test": "DOM appropriate responses per min when compound administered at 4 mg/kg", "assay_type": "functional", "procedure,_shortened": "as §3"}, "[19]": {"system": "Rattus norvegicus", "test": "Number of animals responding to the drug 0.5 (mg/kg) out of 3 animals tested", "assay_type": "functional"}, "[20]": {"system": "Rattus norvegicus", "test": "Number of animals responding to the drug 0.2 (mg/kg) out of 3 animals tested", "assay_type": "functional"}, "[21]": {"system": "Rattus norvegicus", "test": "DOM appropriate responses per min when compound administered at 0.5 mg/kg", "assay_type": "functional", "procedure,_shortened": "as §3"}, "[22]": {"system": "Rattus norvegicus", "test": "DOM appropriate responding in percent when compound administered at 0.2 mg/kg", "assay_type": "functional", "procedure,_shortened": "as §2"}, "[23]": {"system": "Rattus norvegicus", "test": "DOM appropriate responding in percent when compound administered at 0.5 mg/kg", "assay_type": "functional", "procedure,_shortened": "as §2"}, "[24]": {"system": "Rattus norvegicus", "test": "DOM appropriate responses per min when compound administered at 0.1 mg/kg", "assay_type": "functional", "procedure,_shortened": "as §3"}, "[25]": {"system": "Rattus norvegicus", "test": "Number of animals responding to the drug 0.1 (mg/kg) out of 4 animals tested", "assay_type": "functional"}, "[26]": {"system": "Rattus norvegicus", "test": "DOM appropriate responding in percent when compound administered at 0.1 mg/kg", "assay_type": "functional", "procedure,_shortened": "as §2"}, "[27]": {"system": "Rattus norvegicus", "test": "DOM appropriate responses per min when compound administered at 0.2 mg/kg", "assay_type": "functional", "procedure,_shortened": "as §3"}}, "data": [{"smiles": "COc1ccc(OC)c(CC(C)N)c1", "note": "(racemic)", "values": [{"measurement": "Ki", "setting": "[1]", "value": 1.02, "unit": "µM"}]}, {"smiles": "COc1ccccc1CC(C)N", "note": "(racemic)", "values": [{"measurement": "Ki", "setting": "[1]", "value": 3.5, "unit": "µM"}]}, {"smiles": "CCCNC(C)Cc1cc(OC)c(Br)cc1OC", "note": "(stereo unspecified)", "values": [{"measurement": "Ki", "setting": "[2]", "value": 1.93, "unit": "µM"}, {"measurement": "Activity", "setting": "[3]", "value": 24, "unit": "%"}, {"measurement": "Response", "setting": "[4]", "value": 6.3, "unit": "min"}, {"measurement": "Response", "setting": "[5]", "value": 10.2, "unit": "min"}, {"measurement": "Activity", "setting": "[6]", "value": 6}, {"measurement": "Activity", "setting": "[7]", "value": 3}, {"measurement": "Response", "setting": "[8]", "value": 5.9, "unit": "min"}, {"measurement": "Activity", "setting": "[9]", "value": 92, "unit": "%"}, {"measurement": "Activity", "setting": "[10]", "value": 4}, {"measurement": "Ki", "setting": "[1]", "value": 1.32, "unit": "µM"}, {"measurement": "Activity", "setting": "[11]", "value": 63, "unit": "%"}, {"measurement": "Activity", "setting": "[12]", "value": 79, "unit": "%"}, {"measurement": "ED50", "setting": "[13]", "value": 4.76, "unit": "mg/kg"}, {"measurement": "Activity", "setting": "[14]", "value": 3}, {"measurement": "Activity", "setting": "[15]", "value": 4}, {"measurement": "Response", "setting": "[16]", "value": 5.2, "unit": "min"}, {"measurement": "Activity", "setting": "[17]", "value": 88, "unit": "%"}, {"measurement": "Response", "setting": "[18]", "value": 10.2, "unit": "min"}]}, {"smiles": "CCCNC(C)Cc1cc(OC)ccc1OC", "note": "(stereo unspecified)", "values": [{"measurement": "Ki", "setting": "[2]", "value": 25.6, "unit": "µM"}, {"measurement": "Ki", "setting": "[1]", "value": 4.1, "unit": "µM"}]}, {"smiles": "COc1cc(CC(C)N)c(OC)cc1Br", "note": "(racemic) [BROLAMFETAMINE]", "values": [{"measurement": "Ki", "setting": "[1]", "value": 3.34, "unit": "µM"}, {"measurement": "ED50", "setting": "[13]", "value": 0.2, "unit": "mg/kg"}]}, {"smiles": "COc1cc(CC(C)N)c(O)cc1Br", "note": "(stereo unspecified)", "values": [{"measurement": "Ki", "setting": "[2]", "value": 0.21, "unit": "µM"}, {"measurement": "Activity", "setting": "[19]", "value": 3}, {"measurement": "Activity", "setting": "[20]", "value": 3}, {"measurement": "Response", "setting": "[21]", "value": 11.9, "unit": "min"}, {"measurement": "Activity", "setting": "[22]", "value": 55, "unit": "%"}, {"measurement": "Activity", "setting": "[23]", "value": 96, "unit": "%"}, {"measurement": "Response", "setting": "[24]", "value": 15.4, "unit": "min"}, {"measurement": "Ki", "setting": "[1]", "value": 1.71, "unit": "µM"}, {"measurement": "Activity", "setting": "[25]", "value": 4}, {"measurement": "ED50", "setting": "[13]", "value": 0.18, "unit": "mg/kg"}, {"measurement": "Activity", "setting": "[26]", "value": 19, "unit": "%"}, {"measurement": "Response", "setting": "[27]", "value": 12.1, "unit": "min"}]}]}
